The record followed here is PMC2195561 (The Journal of Experimental Medicine, 1999).

As a reminder, the IC50 is the concentration at which inhibition is half-maximal. Low readings indicate inhibition by little substance, high ones a need for much substance.

Assay [1] deals with T1, TAP (Homo sapiens, UniProt Q03518+Q03519).
T1 sequence (Q03518 1-748): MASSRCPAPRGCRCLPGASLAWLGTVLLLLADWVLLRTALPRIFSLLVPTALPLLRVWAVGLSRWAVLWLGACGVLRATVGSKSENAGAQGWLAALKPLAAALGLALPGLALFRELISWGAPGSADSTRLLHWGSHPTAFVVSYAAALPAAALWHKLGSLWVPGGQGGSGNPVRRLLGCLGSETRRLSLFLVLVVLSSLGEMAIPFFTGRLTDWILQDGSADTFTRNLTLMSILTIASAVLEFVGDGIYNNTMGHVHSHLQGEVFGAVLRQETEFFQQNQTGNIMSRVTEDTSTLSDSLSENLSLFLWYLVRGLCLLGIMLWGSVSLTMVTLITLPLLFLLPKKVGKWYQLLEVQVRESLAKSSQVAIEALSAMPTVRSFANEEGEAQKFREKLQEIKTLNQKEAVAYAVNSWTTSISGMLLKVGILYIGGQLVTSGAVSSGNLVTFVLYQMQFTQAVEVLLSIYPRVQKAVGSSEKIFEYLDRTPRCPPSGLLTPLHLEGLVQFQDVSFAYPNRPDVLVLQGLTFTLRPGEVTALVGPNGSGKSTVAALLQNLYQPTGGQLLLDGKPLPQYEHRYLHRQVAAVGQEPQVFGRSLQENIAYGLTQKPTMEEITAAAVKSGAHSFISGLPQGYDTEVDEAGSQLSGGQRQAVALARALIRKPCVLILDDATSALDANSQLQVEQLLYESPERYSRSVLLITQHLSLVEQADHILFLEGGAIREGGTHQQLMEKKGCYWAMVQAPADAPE
T1 sequence (Q03519 1-686): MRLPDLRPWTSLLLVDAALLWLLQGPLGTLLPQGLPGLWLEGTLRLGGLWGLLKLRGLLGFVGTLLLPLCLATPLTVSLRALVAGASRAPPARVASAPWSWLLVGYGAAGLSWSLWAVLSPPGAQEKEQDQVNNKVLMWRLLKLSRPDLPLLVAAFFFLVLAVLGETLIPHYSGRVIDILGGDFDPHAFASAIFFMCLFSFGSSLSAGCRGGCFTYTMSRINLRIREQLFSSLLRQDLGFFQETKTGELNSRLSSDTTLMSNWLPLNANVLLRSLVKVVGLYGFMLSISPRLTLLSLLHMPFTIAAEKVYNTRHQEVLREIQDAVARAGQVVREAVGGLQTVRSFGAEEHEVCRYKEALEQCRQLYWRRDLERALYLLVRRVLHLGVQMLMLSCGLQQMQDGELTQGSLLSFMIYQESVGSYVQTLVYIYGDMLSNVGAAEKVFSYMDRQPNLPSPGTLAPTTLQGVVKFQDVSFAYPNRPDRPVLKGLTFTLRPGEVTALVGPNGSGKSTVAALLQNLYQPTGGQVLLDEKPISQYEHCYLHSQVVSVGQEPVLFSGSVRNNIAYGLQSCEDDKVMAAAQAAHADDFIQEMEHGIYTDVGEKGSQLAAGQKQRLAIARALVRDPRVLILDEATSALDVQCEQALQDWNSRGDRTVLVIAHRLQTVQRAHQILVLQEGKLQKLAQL
The assay is described as follows: Direct TAP-mediated translocation of radiolabeled peptides, human TAP. The assay is classed as biochemical. The note with it: streptolysin O–permeabilized LCL721 cells; Con A–Sepharose recovery; Fig. 1 B. The gist of the method: (§1)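 Test peptides carrying an N-linked glycosylation sequon are radioiodinated (Na-125I, chloramine-T) and added to streptolysin O–permeabilized LCL721 cells. Peptide reaching the ER acquires an N-glycan and is recovered on Con A–Sepharose, given as a fraction of total input. Controls are samples run without ATP and TAP-deficient T2 cells.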

A further assay deals with Con A. The experiment in a line: Con A–Sepharose recovery in the absence of ATP. The assay is classed as binding. The note with it: no N-linked glycan, Fig. 1 B. An outline of the steps: as §1
For assay [2], the system named is TAP. The assay is described as follows: Direct TAP-mediated translocation of radiolabeled peptides, murine TAP. The following applies: data not shown. The assay is classed as biochemical.
The target in assay [3] is T1, TAP. The experiment in a line: Competition of TAP-mediated translocation of iodinated peptide 417. The assay is classed as biochemical. The gist of the method: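 Iodinated index peptide (125I via chloramine-T) premixed with unlabelled competitor peptide, then added to streptolysin O–permeabilized human LCL721 cells for TAP-mediated transport into the ER. Translocated index peptide is given as a fraction of that recovered without competitor.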

No end group written: not given here.

Consider TVNKTES [O-β-GlcNAc]AY [417-G], for which the “translocation by human TAP” value at TAP [1] is recorded as “also translocated by TAP”. In the assay with Con A, the “recovery by Con A–Sepharose in the absence of ATP” value is “not itself a ligand for Con A”.
“TVNKTERAY [compound 417, reference compound]”: the “translocation by human TAP” value on TAP [1] is listed as “very efficiently translocated”. Moreover, in the assay with TAP [2], the “translocation by murine TAP” value is “very efficiently translocated”.
Consider TVNKTESAY [417-S], for which the “translocation by human TAP” value on TAP [1] is listed as “very efficiently translocated”. In the assay on TAP [2], the “translocation by murine TAP” value is reported as “very efficiently translocated”.
FASGNYSAL [wt-S]: the IC50 at TAP [3] was determined as 12 µM. This lies in the double-digit micromolar range.
